Assays:
[1] = Cytotoxicity against human HEL cells assessed as drug level causing microscopically detectable alteration of normal cell morphology after 3 days; assay type: cell-based
Human alphaherpesvirus 2 = experiment: Antiviral activity against HSV2 G in human HEL cells assessed as protection against virus-induced cytopathicity; assay type: functional, organism-based; conditions: Human alphaherpesvirus 2, strain G
Method in brief: (§1)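 Confluent cell monolayers inoculated with 100 CCID₅₀ virus. After 1-2 h adsorption, residual virus removed and cultures incubated with varying compound concentrations. Cytopathicity scored once it reached completion in untreated infected controls. EC₅₀ = dose reducing virus-induced cytopathogenicity by 50%.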

Vaccinia virus = experiment: Antiviral activity against Vaccinia virus Lederle in human HEL cells assessed as protection against virus-induced cytopathicity; assay type: functional, organism-based; conditions: Orthopoxvirus vaccinia
[2] = system: Vesicular stomatitis virus; experiment: Antiviral activity against VSV in human HEL cells assessed as protection against virus-induced cytopathicity; assay type: functional, organism-based
[3] = Cytotoxicity against feline CRFK cells by MTS assay; assay type: cell-based, Felis catus; conditions: cat
Feline coronavirus = experiment: Antiviral activity against Feline coronavirus in feline […] cells assessed as inhibition of virus-induced cytopathicity; assay type: functional, organism-based; conditions: Alphacoronavirus 1
Felid alphaherpesvirus 1 = experiment: Antiviral activity against Feline herpesvirus in feline […] cells assessed as inhibition of virus-induced cytopathicity; assay type: functional, organism-based
[4] = target: Human immunodeficiency virus type 1 reverse transcriptase (Human immunodeficiency virus 1, UniProt Q72547); experiment: Inhibition of HIV1 reverse transcriptase p66/p51; conditions: read-out: IC50
[5] = target: Human immunodeficiency virus type 1 reverse transcriptase (Human immunodeficiency virus 1, UniProt Q72547, K103N); experiment: Inhibition of HIV1 reverse transcriptase p66/p51 K103N mutant; conditions: read-out: IC50
Method in brief: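 Substrate was 0.5 µg poly(rA)/oligo(dT) 10:1 (0.3 µM 3′-OH ends) with 10 µM [³H]dTTP, at 37 °C. Acid-precipitable radioactivity was counted on GF/C filters after TCA washes.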

Human alphaherpesvirus 1 [6] = experiment: Antiviral activity against HSV1 KOS in human HEL cells assessed as protection against virus-induced cytopathicity; assay type: functional, organism-based; conditions: Human alphaherpesvirus 1, KOS
Human alphaherpesvirus 1 [7] = experiment: Antiviral activity against thymidine kinase deficient and acyclovir resistant HSV1 KOS in human HEL cells assessed as protection against virus-induced cytopathicity; assay type: functional, organism-based; conditions: Human alphaherpesvirus 1, KOS
[8] = system: Respiratory syncytial virus; experiment: Antiviral activity against RSV Long in human HeLa cells assessed as protection against virus-induced cytopathicity; assay type: functional, organism-based; method in brief: as §1
[9] = Cytotoxicity against human HeLa cells assessed as drug level causing microscopically detectable alteration of normal cell morphology after 3 days; assay type: cell-based
Method in brief: (§2)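 Serial compound dilutions added to confluent HeLa or Vero monolayers. MCC = minimum concentration causing microscopically detectable alteration of cell morphology after 3 days of incubation.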

[10] = Cytotoxicity against african green monkey Vero cells assessed as drug level causing microscopically detectable alteration of normal cell morphology after 3 days; assay type: cell-based; conditions: chlorocebus sabaeus; method in brief: as §2
Coxsackievirus B4 [11] = experiment: Antiviral activity against Coxsackievirus B4 in human HeLa cells assessed as protection against virus-induced cytopathicity; assay type: functional, organism-based; conditions: Enterovirus B; method in brief: as §1
Coxsackievirus B4 [12] = experiment: Antiviral activity against Coxsackievirus B4 in african green monkey Vero cells assessed as protection against virus-induced cytopathicity; assay type: functional, organism-based; conditions: Enterovirus B; method in brief: as §1
Human respirovirus 3 = experiment: Antiviral activity against Parainfluenza virus type 3 in african green monkey Vero cells assessed as protection against virus-induced cytopathicity; assay type: functional, organism-based; conditions: Human respirovirus 3, Vero; method in brief: as §1
Sindbis virus = experiment: Antiviral activity against Sindbis virus in african green monkey Vero cells assessed as protection against virus-induced cytopathicity; assay type: functional, organism-based; method in brief: as §1
Punta Toro virus = experiment: Antiviral activity against Punta Toro virus in african green monkey Vero cells assessed as protection against virus-induced cytopathicity; assay type: functional, organism-based; method in brief: as §1
[13] = Cytotoxicity against MDCK cells assessed as drug level causing microscopically detectable alteration of normal cell morphology; assay type: cell-based, Canis lupus familiaris; conditions: dog
[14] = Cytotoxicity against MDCK cells by MTS assay; assay type: cell-based, Canis lupus familiaris; conditions: dog
Influenza A virus [15] = experiment: Antiviral activity against influenza H1N1 virus in MDCK cells assessed as reduction of virus-induced cytopathicity by visual cytopathic effect scoring method; assay type: functional, organism-based
Influenza A virus [16] = experiment: Antiviral activity against influenza H1N1 virus in MDCK cells assessed as reduction of virus-induced cytopathicity by MTS method; assay type: functional, organism-based; conditions: mdck
Influenza A virus H3N2 = experiment: Antiviral activity against influenza H3N2 virus in MDCK cells assessed as reduction of virus-induced cytopathicity by MTS method; assay type: functional, organism-based
Influenza B virus [17] = experiment: Antiviral activity against influenza B virus in MDCK cells assessed as reduction of virus-induced cytopathicity by visual cytopathic effect scoring method; assay type: functional, organism-based
Influenza B virus [18] = experiment: Antiviral activity against influenza B virus in MDCK cells assessed as reduction of virus-induced cytopathicity by MTS method; assay type: functional, organism-based

SMILES | MCC at 72 h [1] [µM] | EC50 (Human alphaherpesvirus 2) [µM] | EC50 (Vaccinia virus) [µM] | EC50 [2] [µM] | IC50 [4] [µM] | IC50 [5] [µM] | EC50 (Human alphaherpesvirus 1 [6]) [µM] | also measured
Nc1nc2c(ncn2COC(CO)CO)c(=O)[nH]1 [GANCICLOVIR] | > 100 | 0.2 | > 100 | > 100 | – | – | – | CC50 [3]: > 100 µM; EC50 (Feline coronavirus): > 100 µM; EC50 (Felid alphaherpesvirus 1): 1.2 µM
Cc1cc(C)cc(S(=O)(=O)c2c(C(=O)N[C@H](C)C(N)=O)[nH]c3ccc(Cl)cc23)c1 | – | – | – | – | 0.017 | 0.253 | – | –
Cc1cc(C)cc(S(=O)(=O)c2c(C(=O)N[C@H](C)C(N)=O)[nH]c3ccc(Br)cc23)c1 | – | – | – | – | 0.016 | 0.324 | – | –
Nc1ccn(C[C@@H](CO)OCP(=O)(O)O)c(=O)n1 [CIDOFOVIR] | > 250 | 1 | 20 | > 250 | – | – | 2 | EC50 (Human alphaherpesvirus 1 [7]): 1 µM
O=c1[nH]c(=O)n([C@H]2C[C@H](O)[C@@H](CO)O2)cc1/C=C/Br [BRIVUDINE] | > 250 | 29 | 4 | > 250 | – | – | 0.02 | –
NC(=O)c1ncn([C@@H]2O[C@H](CO)[C@@H](O)[C@H]2O)n1 [RIBAVIRIN] | > 250 | 250 | 112 | 125 | – | – | > 250 | EC50 [8]: 10 µM; MCC at 72 h [9]: > 250 µM; MCC at 72 h [10]: > 250 µM; EC50 (Coxsackievirus B4 [11]): 50 µM; EC50 (Coxsackievirus B4 [12]): ≥ 250 µM; EC50 (Human respirovirus 3): > 50 µM; EC50 (Sindbis virus): 250 µM; EC50 (Punta Toro virus): 50 µM; EC50 (Human alphaherpesvirus 1 [7]): > 250 µM; MCC [13]: > 100 µM; CC50 [14]: > 100 µM; EC50 (Influenza A virus [15]): 900 µM; EC50 (Influenza A virus [16]): 8400 µM; EC50 (Influenza A virus H3N2): 8.1 µM; EC50 (Influenza B virus [17]): 4 µM; EC50 (Influenza B virus [18]): 4.8 µM
Cc1cc(C)cc(S(=O)(=O)c2c(C(=O)N[C@@H](C)C(N)=O)[nH]c3ccc(Br)cc23)c1 | – | – | – | – | 0.013 | 1.5 | – | –
Cc1cc(C)cc(S(=O)(=O)c2c(C(=O)N[C@H](C)CC(N)=O)[nH]c3ccc(Cl)cc23)c1 | – | – | – | – | 0.147 | 1.42 | – | –

Reference: ChEMBL document CHEMBL1153955, “Indolylarylsulfones bearing natural and unnatural amino acids. Discovery of potent inhibitors of HIV-1 non-nucleoside wild type and resistant mutant strains reverse transcriptase and coxsackie B4 virus” (J Med Chem, 2009)
